Measurements: ChEMBL document CHEMBL1156796, “Design, synthesis, and antihepatitis B virus activities of novel 2-pyridone derivatives” (J Med Chem, 2010)

Tests used:
Hepatitis B virus [1] = experiment: Antiviral activity against HBV infected in human HepG2(2.2.15) cells assessed as inhibition of HBV DNA replication after 9 days by PCR; type: functional, organism-based
Hepatitis B virus [2] = experiment: Antiviral activity against HBV infected in human HepG2(2.2.15) cells assessed as inhibition of HBeAg level after 9 days by ELISA; type: functional, organism-based; settings: HepG2 2.2.15, 216 h
Hepatitis B virus [3] = experiment: Antiviral activity against HBV infected in human HepG2(2.2.15) cells assessed as inhibition of HBsAg level after 9 days by ELISA; type: functional, organism-based; settings: HepG2 2.2.15, 216 h
[4] = Selectivity index, ratio of CC50 for human HepG2(2.2.15) cells to IC50 for HBV infected in human HepG2(2.2.15) cells assessed as inhibition of HBeAg; type: functional
[5] = Selectivity index, ratio of CC50 for human HepG2(2.2.15) cells to IC50 for HBV infected in human HepG2(2.2.15) cells assessed as inhibition of HBsAg; type: functional
How it was run: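 MTT at 5 g/L added 4 h before lysis in 10% SDS/50% DMF, pH 7.2, with OD read at 570 nm. IC50: HBsAg in day-9 supernatants measured by ELISA. SI = CC50/IC50.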

[6] = Cytotoxicity against human HepG2(2.2.15) cells; type: cell-based
[7] = Selectivity index, ratio of CC50 for human HepG2(2.2.15) cells to IC50 for HBV infected in human HepG2(2.2.15) cells assessed as inhibition of HBV DNA replication; type: functional
Hepatitis B virus [8] = experiment: Antiviral activity against HBV infected in human HepG2(2.2.15) cells assessed as inhibition of HBV DNA replication after 9 days by PCR relative to adefovir; type: functional
How it was run: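 HepG2 2.2.15 cells treated with different dosages of compound; culture supernatants collected nine days after treatment. IC50 taken as the concentration giving 50% inhibition of HBV DNA replication.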

[9] = Hepatitis B virus, HepG2 2.2.15, 216 h, read-out: IC50

IC50 (Hepatitis B virus [1]; hepg2 2.2.15)	IC50 (Hepatitis B virus [2])	IC50 (Hepatitis B virus [3])	IC50 (Hepatitis B virus [1]; [9])	SMILES	Ratio CC50/IC50 [4]	Ratio CC50/IC50 [5]	CC50 [6]	Ratio CC50/IC50 [7]	fold change (FC) (Hepatitis B virus [8])
Not Active	> 109 µM	> 109 µM	–	COc1ccc(C(=O)c2ccc(=O)n(-c3ccc([N+](=O)[O-])cc3)c2)c(O)c1	<1.07	<1.07	177 µM	–	–
–	5 µM	29 µM	30 µM	CCCCC/N=C(\c1ccc(=O)n(CCCCC)c1)c1ccc(OC)cc1O	19.6	3.38	98 µM	3.27	–
–	2 µM	> 119 µM	5 µM	COc1ccc(C(=O)c2ccc(=O)n(-c3ccc(C)cc3)c2)c(O)c1	>59.7	–	> 119 µM	>23.9	–
–	0.1 µM	18 µM	11 µM	COc1ccc(C(=O)c2ccc(=O)n(-c3ccccc3C)c2)c(O)c1	>1194	>6.63	> 119 µM	>10.85	–
–	774 µM	> 110 µM	11.2 µM	COc1ccc(C(=O)c2ccc(=O)n(-c3ccc(C(C)=O)cc3)c2)c(O)c1	0.17	<1.21	133 µM	11.88	–
–	40 µM	13 µM	3 µM	COc1ccc(/C(=N/Cc2ccc(F)cc2F)c2ccc(=O)n(Cc3ccc(F)cc3F)c2)c(O)c1	0.25	0.77	10 µM	3.33	–
–	30 µM	72 µM	92.6 µM	COc1ccc(/C(=N/Cc2ccccc2F)c2ccc(=O)n(Cc3ccccc3F)c2)c(O)c1	1.7	0.71	51 µM	0.55	–
–	> 846 µM	846 µM	170 µM	COc1ccc(C(=O)c2ccc(=O)n(C(C)C)c2)c(O)c1	<0.82	0.82	696 µM	4.09	–
–	46.3 µM	> 139 µM	33.3 µM	CCCn1cc(C(=O)c2ccc(OC)cc2O)ccc1=O	2.83	–	131 µM	3.93	–
–	39 µM	46 µM	20 µM	CCCCCn1cc(C(=O)c2ccc(OC)cc2O)ccc1=O	2.03	1.72	79 µM	3.95	–
–	0.3 µM	29 µM	0.8 µM	COc1ccc(C(=O)c2ccc(=O)n(-c3cccc(C)c3)c2)c(O)c1	530	5.48	159 µM	198.75	–
–	76 µM	176 µM	20 µM	COc1ccc(C(=O)c2ccc(=O)n(-c3ccccc3)c2)c(O)c1	2.36	1.02	179 µM	8.95	–
–	54 µM	> 122 µM	> 122 µM	COc1ccc(/C(=N/C(C)C)c2ccc(=O)n(C(C)C)c2)c(O)c1	>2.26	–	> 122 µM	–	–
–	1.6 µM	61 µM	6.2 µM	COc1ccc(C(=O)c2ccc(=O)n(-c3ccc(Cl)cc3)c2)c(O)c1	102.5	2.69	164 µM	26.45	–
–	58 µM	276 µM	101 µM	C=CCn1cc(C(=O)c2ccc(OC)cc2O)ccc1=O	4	0.84	232 µM	2.3	–
–	> 133 µM	> 133 µM	28.6 µM	CCCCn1cc(C(=O)c2ccc(OC)cc2O)ccc1=O	<0.5	<0.5	67 µM	2.34	–
–	56 µM	111 µM	0.12 µM	CCCC/N=C(\c1ccc(=O)n(CCCC)c1)c1ccc(OC)cc1O	1	0.5	56 µM	466.67	4

IC50 (Hepatitis B virus [1]; hepg2 2.2.15)	IC50 (Hepatitis B virus [2])	IC50 (Hepatitis B virus [3])	IC50 (Hepatitis B virus [1]; [9])	SMILES	Ratio CC50/IC50 [4]	Ratio CC50/IC50 [5]	CC50 [6]	Ratio CC50/IC50 [7]	fold change (FC) (Hepatitis B virus [8])
–	0.73 µM	99 µM	99.6 µM	COc1ccc(C(=O)c2ccc(=O)n(C3CCCCC3)c2)c(O)c1	20.55	0.15	15 µM	0.15	–
–	2 µM	36 µM	1 µM	COc1ccc(C/N=C(\c2ccc(=O)n(Cc3ccc(OC)cc3)c2)c2ccc(OC)cc2O)cc1	16	0.89	32 µM	32	–
–	> 118 µM	> 118 µM	98.3 µM	COc1ccc(C(=O)c2ccc(=O)n(-c3ccc(F)cc3)c2)c(O)c1	–	–	> 118 µM	>1.2	–
–	40 µM	98 µM	12 µM	C=CC/N=C(\c1ccc(=O)n(CC=C)c1)c1ccc(OC)cc1O	0.5	0.2	20 µM	1.67	–
–	38 µM	13 µM	0.5 µM	COc1ccc(C(=O)c2ccc(=O)n(-c3cc(C)ccc3C)c2)c(O)c1	0.01	0.04	0.5 µM	1	–
–	10 µM	123 µM	> 462 µM	COc1ccc(/C(=N/C2CC2)c2ccc(=O)n(C3CC3)c2)c(O)c1	16.4	1.33	164 µM	<0.35	–
–	> 86.9 µM	> 86.9 µM	64.5 µM	COc1ccc(/C(=N/Cc2ccc(F)cc2)c2ccc(=O)n(Cc3ccc(F)cc3)c2)c(O)c1	<0.12	<0.12	10 µM	0.15	–
–	49 µM	> 114 µM	76 µM	COc1ccc(C(=O)c2ccc(=O)n(-c3ccccc3OC)c2)c(O)c1	>2.3	–	> 114 µM	>1.5	–
–	> 118 µM	> 118 µM	21.7 µM	COc1ccc(/C(=N/Cc2ccc(C)cc2)c2ccc(=O)n(Cc3ccc(C)cc3)c2)c(O)c1	<0.17	<0.17	20 µM	0.92	–
–	4.4 µM	40 µM	31.5 µM	COc1ccc(/C(=N/Cc2ccccc2)c2ccc(=O)n(Cc3ccccc3)c2)c(O)c1	23.18	2.55	102 µM	3.24	–
–	> 403 µM	496 µM	97.5 µM	COc1ccc(/C(=N/Cc2ccc(F)c(F)c2)c2ccc(=O)n(Cc3ccc(F)c(F)c3)c2)c(O)c1	<0.5	0.41	201 µM	2.07	–
–	0.5 µM	13 µM	2.1 µM	COc1ccc(/C(=N/Cc2cccc(F)c2)c2ccc(=O)n(Cc3cccc(F)c3)c2)c(O)c1	16	0.62	8 µM	3.81	–
–	71 µM	201 µM	4 µM	COc1ccc(/C(=N/C2CCCCC2)c2ccc(=O)n(C3CCCCC3)c2)c(O)c1	5.45	1.93	387 µM	96.75	–
–	55 µM	> 110 µM	0.206 µM	CCOc1ccc(-n2cc(C(=O)c3ccc(OC)cc3O)ccc2=O)cc1	>1.99	–	> 110 µM	>532	–
–	> 97 µM	77 µM	> 364 µM	COc1ccc(C(=O)c2ccc(=O)n(/C=C/Nc3cccc4ccccc34)c2)c(O)c1	<2.5	3.17	244 µM	<0.67	–
–	> 122 µM	> 122 µM	33.8 µM	CCC/N=C(\c1ccc(=O)n(CCC)c1)c1ccc(OC)cc1O	<1	<1	120 µM	3.55	–
–	222 µM	> 114 µM	5.2 µM	COc1ccc(-n2cc(C(=O)c3ccc(OC)cc3O)ccc2=O)cc1	1.56	–	346 µM	66.54	–

SMILES	IC50 (Hepatitis B virus [1]; hepg2 2.2.15)	IC50 (Hepatitis B virus [2])	IC50 (Hepatitis B virus [3])	IC50 (Hepatitis B virus [1]; [9])	Ratio CC50/IC50 [4]	Ratio CC50/IC50 [5]	CC50 [6]	Ratio CC50/IC50 [7]	fold change (FC) (Hepatitis B virus [8])
Nc1ncnc2c1ncn2CCOCP(=O)(O)O [ADEFOVIR]	–	286 µM	305 µM	0.517 µM	1.89	1.77	540 µM	1044.5	–
